The source of these data is ChEMBL document CHEMBL1125605 (1991).

Common to all, as to type: functional
Experiment [1] has as its system E6SM. The experiment is described as follows: Concentration required to inhibit VSV induced cytopathogenicity in E6SM cells by 50%. Particulars: Homo sapiens. An outline of the steps: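 Antiviral assay in E6SM human embryonic skin-muscle fibroblasts, with cells infected by vesicular stomatitis virus (VSV) in microtiter plates. Virus-induced cytopathogenicity is assessed. The value is the compound concentration that reduces VSV-induced cytopathogenicity by 50%.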

The test system of experiment [2] is HEL. The experiment is described as follows: Concentration required to inhibit TK-VZV (07-1) induced cytopathogenicity in HEL cells by 50%. Particulars: Homo sapiens. For orientation: Cytopathic effects are the visible damage that an infection or toxin causes in cultured cells.
In experiment [3] the test system is HEL. Description: Concentration required to inhibit VZV (oka) induced cytopathogenicity in HEL cells by 50%. As to conditions: Homo sapiens.
For experiment [4], the system named is E6SM. The experiment is described as follows: Concentration required to inhibit HSV-2(G) induced cytopathogenicity in E6SM cells by 50%. As to conditions: Homo sapiens.
For experiment [5], the system named is HEL. Description: Concentration required to inhibit CMV (AD-169) induced cytopathogenicity in HEL cells by 50%. As to conditions: Homo sapiens.
Experiment [6] deals with E6SM. Description: Concentration required to inhibit TK-HSV-1 (VMW1837) induced cytopathogenicity in E6SM cells by 50%. As to conditions: Homo sapiens.
Experiment [7] relates to E6SM. Description: Concentration required to inhibit TK-HSV-1 (B2006) induced cytopathogenicity in E6SM cells by 50%. Particulars: Homo sapiens.
In experiment [8] the test system is E6SM. Description: Concentration required to inhibit HSV-1 (KOS) induced cytopathogenicity in E6SM cells by 50%. As to conditions: Homo sapiens.
The subject of experiment [9] is HEL. Description: Concentration required to inhibit TK-VZV (YSR) induced cytopathogenicity in HEL cells by 50%. As to conditions: Homo sapiens.
Experiment [10] deals with E6SM. The experiment is described as follows: Concentration required to inhibit HSV-1 (McIntyre) induced cytopathogenicity in E6SM cells by 50%. As to conditions: Homo sapiens.
The test system of experiment [11] is E6SM. The experiment is described as follows: Concentration required to cause a microscopically detectable alteration of normal cell morphology in E6SM cells. Particulars: Homo sapiens; read-out: MIC. In outline: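 Uninfected E6SM human embryonic skin-muscle fibroblasts were exposed to compound and examined under the microscope. The value is the minimum concentration that caused a detectable alteration of normal cell morphology.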

Experiment [12] relates to HEL. The experiment is described as follows: Concentration required to cause 50% reduction in HEL cell growth. As to conditions: Homo sapiens; read-out: MIC. In outline:
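Cytotoxicity was measured as inhibition of growth of HEL human embryonic lung fibroblasts. The value is the compound concentration that reduced cell growth by 50%.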

The subject of experiment [13] is E6SM. Description: Concentration required to inhibit HSV-2(196) induced cytopathogenicity in E6SM cells by 50%. Particulars: Homo sapiens.
Experiment [14] deals with HEL. Description: Concentration required to inhibit CMV (Davis) induced cytopathogenicity in HEL cells by 50%. As to conditions: Homo sapiens.
The subject of experiment [15] is E6SM. Description: Concentration required to inhibit HSV-1 (F) induced cytopathogenicity in E6SM cells by 50%. As to conditions: Homo sapiens.
The subject of experiment [16] is HEL. Description: Concentration required to inhibit VZV (YS) induced cytopathogenicity in HEL cells by 50%. As to conditions: Homo sapiens.
In experiment [17] the test system is E6SM. Description: Concentration required to inhibit HSV-2(lyons) induced cytopathogenicity in E6SM cells by 50%. Particulars: Homo sapiens.
In experiment [18] the test system is E6SM. Description: oncentration required to inhibit VV induced cytopathogenicity in E6SM cells by 50%. As to conditions: Homo sapiens.

Values after ≈ are worked out from the molar mass of the structure shown.

With `O=c1[nH]c(=O)n([C@H]2C[C@H](O)[C@@H](CO)O2)cc1-c1ccc(Cl)o1`, the MIC was more than 200 µg/mL in [1]; more than 100 µg/mL in experiment [2]; 2.5 µg/mL (≈ 7.61 µM) in experiment [3]; 150 µg/mL (≈ 456 µM) in experiment [4]; more than 100 µg/mL in experiment [5]; 150 µg/mL (≈ 456 µM) in [6]. Also, the MIC is 150 µg/mL (≈ 456 µM) in [7]; 0.2 µg/mL (≈ 0.608 µM) in [8]; more than 100 µg/mL in experiment [9]; 0.4 µg/mL (≈ 1.22 µM) in experiment [10]; 150 µg/mL (≈ 456 µM) in experiment [13]; more than 100 µg/mL in experiment [14]. The MIC was determined as 0.2 µg/mL (≈ 0.608 µM) in experiment [15], 3 µg/mL (≈ 9.13 µM) in [16], 150 µg/mL (≈ 456 µM) in experiment [17] and 45 µg/mL (≈ 137 µM) in experiment [18]. Further, in [11], the minimum cytotoxic concentration (morphology alteration) is more than 400 µg/mL. In experiment [12], the CC50 (50% cell growth inhibitory concentration) came to 105 µg/mL (≈ 319 µM).
With `O=c1[nH]c(=O)n([C@H]2C[C@H](O)[C@@H](CO)O2)cc1-c1ccc(Br)o1`, the MIC in [1] is more than 200 µg/mL; in [2] it was more than 100 µg/mL; in experiment [3] it was 3 µg/mL (≈ 8.04 µM); in [4], 150 µg/mL (≈ 402 µM); in [5], more than 100 µg/mL; in [7] it was 100 µg/mL (≈ 268 µM). For the same compound, the MIC was 0.15 µg/mL (≈ 0.402 µM) in experiment [8]; more than 100 µg/mL in experiment [9]; 0.2 µg/mL (≈ 0.536 µM) in experiment [10]; 150 µg/mL (≈ 402 µM) in [13]; more than 100 µg/mL in experiment [14]; 0.1 µg/mL (≈ 0.268 µM) in experiment [15]. The MIC in experiment [16] stood at 3 µg/mL (≈ 8.04 µM); in experiment [17] it was 300 µg/mL (≈ 804 µM); in experiment [18], 70 µg/mL (≈ 188 µM). In addition, the minimum cytotoxic concentration (morphology alteration) in [11] was more than 400 µg/mL. The CC50 (50% cell growth inhibitory concentration) in experiment [12] stood at 125 µg/mL (≈ 335 µM).
Take `O=c1[nH]c(=O)n([C@H]2C[C@H](O)[C@@H](CO)O2)cc1-c1ccco1`: the MIC in [1] is 300 µg/mL (≈ 1020 µM); in [2] it was 155 µg/mL (≈ 527 µM); in experiment [3] it was 4 µg/mL (≈ 13.6 µM); in experiment [4] it was 200 µg/mL (≈ 680 µM); in experiment [5], more than 400 µg/mL; in [6], 300 µg/mL (≈ 1020 µM). Also, the MIC in experiment [7] was 150 µg/mL (≈ 510 µM); in experiment [8], 0.2 µg/mL (≈ 0.68 µM); in experiment [9] it was 220 µg/mL (≈ 748 µM); in experiment [10] it was 0.2 µg/mL (≈ 0.68 µM); in [13], more than 400 µg/mL; in [14] it was more than 400 µg/mL. In addition, the MIC in experiment [15] is 0.2 µg/mL (≈ 0.68 µM); in experiment [16], 7 µg/mL (≈ 23.8 µM); in experiment [17] it was more than 400 µg/mL. Further, in [11], the minimum cytotoxic concentration (morphology alteration) is more than 400 µg/mL. Moreover, the CC50 (50% cell growth inhibitory concentration) in [12] was determined as 100 µg/mL (≈ 340 µM).
On to `O=c1[nH]c(=O)n([C@H]2C[C@H](O)[C@@H](CO)O2)cc1/C=C/Br` [BRIVUDINE], for which the MIC was 400 µg/mL (≈ 1200 µM) in experiment [1]; more than 40 µg/mL in [2]; 0.001 µg/mL (≈ 0.003 µM) in experiment [3]; 20 µg/mL (≈ 60 µM) in experiment [4]; 250 µg/mL (≈ 750 µM) in experiment [5]; 4 µg/mL (≈ 12 µM) in [6]. The MIC in experiment [7] was 20 µg/mL (≈ 60 µM); in [8], 0.02 µg/mL (≈ 0.06 µM); in [9] it was more than 40 µg/mL; in [10] it was 0.02 µg/mL (≈ 0.06 µM); in experiment [13], more than 400 µg/mL; in experiment [14], 250 µg/mL (≈ 750 µM). In addition, the MIC in experiment [15] amounted to 0.02 µg/mL (≈ 0.06 µM); in experiment [16], 0.001 µg/mL (≈ 0.003 µM); in [17] it was 10 µg/mL (≈ 30 µM); in [18], 0.07 µg/mL (≈ 0.21 µM). Further, in [11], the minimum cytotoxic concentration (morphology alteration) was more than 400 µg/mL.
